# Measured values from different studies.
# Each line is one published result; the experiments were not run side by side.
# Target: Dual specificity mitogen-activated protein kinase kinase 3 (MAP2K3, Homo sapiens, UniProt P46734)
# Residues used in one study (P46734 1-347): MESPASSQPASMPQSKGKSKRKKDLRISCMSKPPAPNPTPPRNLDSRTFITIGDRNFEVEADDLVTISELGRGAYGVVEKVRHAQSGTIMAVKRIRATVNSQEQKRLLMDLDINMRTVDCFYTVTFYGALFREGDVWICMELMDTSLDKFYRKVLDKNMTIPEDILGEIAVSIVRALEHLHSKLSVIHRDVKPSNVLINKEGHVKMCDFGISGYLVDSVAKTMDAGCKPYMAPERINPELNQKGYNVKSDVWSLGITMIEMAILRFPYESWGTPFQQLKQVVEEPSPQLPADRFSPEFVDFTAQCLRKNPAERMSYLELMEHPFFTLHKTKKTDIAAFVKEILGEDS
SMILES,test,conditions,remaining binding
FC(F)(F)Oc1cccc(-c2cnc3ccc(-c4ccncc4)nn23)c1,"cell-free assay, competition with immobilised ligand",5 µM,35%
Cc1cnn2ncc(-c3ccnc(N(C)C)n3)c2c1,binding,1 µM,83%
O=C(c1ccc(Nc2ncc(Cl)c(-c3cc4ccccc4s3)n2)cc1)N1CCC(N2CCCC2)CC1,"binding, competition with immobilised ligand",1 µM,43%
CCCOc1ccc([C@H]2[C@H](C(=O)O)[C@@H](c3ccc4c(c3)OCO4)CN2CC(=O)Nc2c(CC)cccc2CC)cc1,"cell-free assay, competition with immobilised ligand",1 µM,60%
O=C(c1ccc(Nc2nccc(-c3cc4ccccc4s3)n2)cc1)N1CCC(N2CCCC2)CC1,"binding, competition with immobilised ligand",1 µM,42%
C[C@H](NC(=O)c1cnc2n1[C@](C)(Cc1ccc(C#N)cc1)C(=O)N2c1cc(Cl)c(F)c(Cl)c1)C(=O)NC1(c2ccccn2)CC1,"cell-free assay, competition with immobilised ligand",1 µM,80%
CN(C)c1ncc(F)c(-c2cnn3ncccc23)n1,binding,1 µM,78%
CNC(=O)[C@@H]1CC[C@@H](n2c(-c3ccc4cnccc4c3)nc3ccc(C(=O)NCc4cccc(C(N)=O)c4)cc32)C1,"binding, competition with immobilised ligand",1 µM,98%
C[C@H]1CCN(c2nccc(-c3cnn4ncccc34)n2)C1,binding,1 µM,69%
N#CC1(c2ccccn2)CCN(Cc2cc(C(=O)N3CCCC3)c(=O)n3ccccc23)CC1,"cell-free assay, competition with immobilised ligand",1 µM,81%
COc1ccnn2ncc(-c3ccnc(N(C)C)n3)c12,binding,1 µM,71%
O=C(NCc1ncc(C(F)(F)F)cc1Cl)c1ccc2c(c1)C1(CCS(=O)(=O)CC1)[C@@H](C1CC1)N2S(=O)(=O)c1ccc(F)cc1,"cell-free assay, competition with immobilised ligand",1 µM,73%
CN(C)c1nccc(-c2cnc3ncccn23)n1,binding,1 µM,78%
CO[C@@H](C)c1c(Nc2ccc([C@@H](N(C)C(=O)C3CCS(=O)(=O)CC3)C(F)(F)F)cc2)cnc2cc(Cl)nn12,"cell-free assay, competition with immobilised ligand",1 µM,90%
N[C@H]1CCN(c2nccc(-c3cnn4ncccc34)n2)C1,binding,1 µM,67%
CCN1CCN(Cc2ccc(C(=O)Nc3ccc(C)c(Oc4ccc5c(c4)CC(=O)N5)c3)cc2C(F)(F)F)CC1,"binding, competition with immobilised ligand",1 µM,100%
CN(C)c1ncnc(-c2ccc3nc(Nc4cc(CN5CCN(C(=O)CC(F)(F)F)CC5)ccn4)[nH]c3c2)c1Cl,"cell-free assay, competition with immobilised ligand",1 µM,73%
COc1cnc(Nc2cccc(S(N)(=O)=O)c2)nc1N1CCN(c2ccccc2)C(=O)C1,"binding, competition with immobilised ligand",1 µM,84%
O=C(Nc1c[nH]nc1C(=O)NC1CCNCC1)c1cc(F)cc(F)c1,"binding, competition with immobilised ligand",1 µM,100%
O=C(NCCCN1CCOCC1)c1ccc(Nc2nccc(-c3cc4ccccc4s3)n2)cc1,"binding, competition with immobilised ligand",1 µM,47%
CN(c1nccc(-c2cnn3ncccc23)n1)C1CC1,binding,1 µM,93%
CN(C)C(=O)Cn1cc(-c2nc([C@@](C)(c3ccc(-c4cnc(N)nc4)cc3)C3CC3)no2)cn1,"cell-free assay, competition with immobilised ligand",1 µM,83%
